# Calls of active or inactive are those of the source. No cut-off for these calls is given here.
# How the values were obtained:
# Leishmania donovani [1] = test: Antileishmanial activity against promastigote stage of Leishmania donovani MHOM/NP/02/BPK282/0c14 assessed as parasite growth inhibition up to 40 uM after 72 hrs by Alamar blue assay; assay type: functional, organism-based
# Procedure, shortened: (§1)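 Late log/stationary promastigotes were seeded at 10^6/mL in HOMEM with 20% FBS and exposed to compounds at 40–1.6 µM for 72 h at 26 °C, from 8 mM DMSO stocks. AlamarBlue was then added for 24 h at 26 °C, and absorbance was read at 550 and 630 nm. Runs were in duplicate. IC50/72h is the mean of two independent determinations.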
# Leishmania donovani [2] = test: Antileishmanial activity against promastigote stage of Leishmania donovani MHOM/NP/02/BPK282/0c14 assessed as parasite growth inhibition after 72 hrs by Alamar blue assay; assay type: functional, organism-based; conditions: MHOM/NP/02/BPK282/0c14, 72 h; procedure, shortened: as §1
# [3] = Cytotoxicity against African green monkey Vero cells after 72 hrs by Alamar blue assay; assay type: cell-based; conditions: chlorocebus sabaeus
# Procedure, shortened: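 Vero cells were seeded at 10^5/mL in MEM with 10% FBS and exposed to compounds up to 600 µM for 72 h at 37 °C, 5% CO2. AlamarBlue was added for 24 h at 37 °C, with absorbance read at 550 and 630 nm. Duplicates. CC50/72h determined.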
# [4] = Cytotoxicity against human THP1 cells after 72 hrs by Alamar blue assay; assay type: cell-based; conditions: THP-1 cells
# Procedure, shortened: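 THP-1 cells were seeded at 10^5 cells/mL in RPMI-1640 with 10% FBS and adhered with 0.1 µM PMA, then exposed to compounds for 72 h at 37 °C, 5% CO2. AlamarBlue was added for 24 h at 37 °C, with absorbance read at 550 and 630 nm. Duplicates. CC50/72h determined.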
# [5] = Selectivity index, ratio of CC50 for human THP1 cells to IC50 for Leishmania donovani MHOM/NP/02/BPK282/0c14; assay type: toxicity; conditions: THP-1 cells, read-out: Ratio CC50/IC50
# Procedure, shortened: (§2)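 Selectivity index calculated as CC50/72h in Vero (16) or THP-1 (17) cells divided by IC50/72h against L. donovani promastigotes.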
# [6] = Selectivity index, ratio of CC50 for African green monkey Vero cells to IC50 for Leishmania donovani MHOM/NP/02/BPK282/0c14; assay type: toxicity; conditions: read-out: Ratio CC50/IC50; procedure, shortened: as §2
# [7] = Safety index, ratio of test compound CC50 to amphotericin B CC50 for human THP1 cells; assay type: ADME, cell-based; conditions: THP-1 cells
# [8] = Safety index, ratio of test compound CC50 to amphotericin B CC50 for African green monkey Vero cells; assay type: ADME, cell-based; conditions: chlorocebus sabaeus
# Leishmania tropica = test: Antileishmanial activity against promastigote stage of Leishmania tropica MHOM/SU/74/K27 assessed as parasite growth inhibition after 72 hrs by Alamar blue assay; assay type: functional, organism-based; conditions: MHOM/SU/74/K27, 72 h; procedure, shortened: as §1
# Leishmania major = test: Antileishmanial activity against promastigote stage of Leishmania major MHOM/SU/73/5-ASKH assessed as parasite growth inhibition after 72 hrs by Alamar blue assay; assay type: functional, organism-based; procedure, shortened: as §1
# Leishmania donovani [9] = test: Antileishmanial activity against amastigote stage of Leishmania donovani MHOM/NP/02/BPK282/0c14 infected in human THP1 cells assessed as parasite growth inhibition after 72 hrs by Giemsa staining-based assay; assay type: functional, organism-based; conditions: MHOM/NP/02/BPK282/0c14, THP-1, 72 h
# Procedure, shortened: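 THP-1 cells at 10^5 cells/mL differentiated with 0.1 µM PMA for 48 h at 37 °C, 5% CO2, then infected with stationary-phase promastigotes. After 24 h, compounds were added at 40–1.5 µM for 72 h. Wells were Giemsa-stained, and the infectivity index (% infected macrophages × mean amastigotes per macrophage) was counted on ≥100 cells in duplicate cultures. IC50/72h determined.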
# Leishmania infantum = test: Antileishmanial activity against promastigote stage of Leishmania infantum MHOM/TN/80/IPT1 assessed as parasite growth inhibition after 72 hrs by Alamar blue assay; assay type: functional, organism-based; conditions: MHOM/TN/80/IPT1, 72 h; procedure, shortened: as §1
# [10] = Binding affinity to Leishmania spp. trypanothione reductase by surface plasmon resonance analysis; design: species or system Leishmania sp.
# Procedure, shortened: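 Recombinant L. infantum TR was amine-coupled to ~2000 RU on a carboxyl sensor chip. Analytes in HBS pH 7.4 + 1% DMSO were given as FastStep serial doubling injections from 1.56 to 100 µM, followed by dissociation after 100 s. A protein-free surface served as control. Sensorgrams are averages of three experiments. KD came from Scatchard plots and a global 1:1 binding fit.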
SMILES,growth inhibition (GI) (Leishmania donovani [1]),IC50 (Leishmania donovani [2]) [µM],CC50 at 72 h [3] [µM],CC50 at 72 h [4] [µM],selectivity ratio [5],selectivity ratio [6],also measured
C#CCOc1ccc(C(=O)/C=C/c2ccc(OC)c(OC)c2)c(OC)c1,inactive,–,–,–,–,–,–
COc1cc(OCC=C(C)C)ccc1C(=O)/C=C/c1ccncc1,–,10.5,16,16,1.5,1.5,–
COc1cc(OCC=C(C)C)ccc1C(=O)/C=C/c1cc(OC)c(OC)c(OC)c1,–,11,40,25,2.3,3.6,–
C#CCOc1ccc(C(=O)/C=C/c2ccc(F)cc2)c(OCC#C)c1,–,12.5,600,600,48,48,selectivity ratio [7]: 3; selectivity ratio [8]: 3; IC50 (Leishmania tropica): 13 µM; IC50 (Leishmania major): 10 µM; IC50 (Leishmania donovani [9]): 4.5 µM; IC50 (Leishmania infantum): 1600 nM; Kd [10]: 2400 nM
COc1cc(OCC=C(C)C)ccc1C(=O)/C=C/c1ccccc1,–,15,50,50,3.3,3.3,–
C#CCOc1ccc(C(=O)/C=C/c2cc(OC)c(OC)c(OC)c2)c(OCC#C)c1,inactive,–,–,–,–,–,–
COc1cc(OCC=C(C)C)ccc1C(=O)/C=C/c1ccco1,inactive,–,–,–,–,–,–
C#CCOc1ccc(C(=O)/C=C/c2ccc(OC)cc2)c(OCC#C)c1,inactive,–,–,–,–,–,–
CC(C)=CCOc1ccc(C(=O)/C=C/c2cccnc2)c(O)c1,–,8.5,210,100,11.8,24.7,–
C#CCOc1ccc(C(=O)/C=C/c2ccc([N+](=O)[O-])cc2)c(OCC#C)c1,inactive,–,–,–,–,–,–
C#CCOc1ccc(C(=O)/C=C/c2ccc(OC)c(OC)c2)c(OCC#C)c1,inactive,–,–,–,–,–,–
COc1ccc(/C=C/C(=O)c2ccc(OCC=C(C)C)cc2OC)cc1OC,inactive,–,–,–,–,–,–
CC(C)=CCOc1ccc(C(=O)/C=C/c2ccccc2)c(O)c1,inactive,–,–,–,–,–,–
C#CCOc1ccc(C(=O)/C=C/c2ccc([N+](=O)[O-])cc2)c(OC)c1,inactive,–,–,–,–,–,–
C#CCOc1ccc(C(=O)/C=C/c2ccc(Br)cc2)c(OCC#C)c1,–,15,420,25,1.6,28,–
C#CCOc1ccc(C(=O)/C=C/c2ccncc2)c(OCC#C)c1,–,7,10,11,1.6,1.4,–

SMILES,growth inhibition (GI) (Leishmania donovani [1]),IC50 (Leishmania donovani [2]) [µM],CC50 at 72 h [3] [µM],CC50 at 72 h [4] [µM],selectivity ratio [5],selectivity ratio [6],also measured
C#CCOc1ccc(C(=O)/C=C/c2cccnc2)c(OC)c1,–,9.5,15,16,1.7,1.6,–
C#CCOc1ccc(C(=O)/C=C/c2cccnc2)c(OCC#C)c1,–,4,6,15,3.8,1.5,–
CC(=O)Oc1cc(OCC=C(C)C)ccc1C(=O)/C=C/c1ccccc1,inactive,–,–,–,–,–,–
C#CCOc1ccc(C(=O)/C=C/c2ccc(Br)cc2)c(OC)c1,–,21.5,100,100,4.6,4.6,–
C#CCOc1ccc(C(=O)/C=C/c2ccncc2)c(OC)c1,–,4,20,16,4,5,–
C[C@@H]1[C@H](O)[C@@H](C)/C=C/C=C/C=C/C=C/C=C/C=C/C=C/[C@H](O[C@@H]2O[C@H](C)[C@@H](O)[C@H](N)[C@@H]2O)C[C@@H]2O[C@](O)(C[C@@H](O)C[C@@H](O)[C@H](O)CC[C@@H](O)C[C@@H](O)CC(=O)O[C@H]1C)C[C@H](O)[C@H]2C(=O)O [AMPHOTERICIN B],–,0.3,200,200,666,666,–
COc1cc(OCC=C(C)C)ccc1C(=O)/C=C/c1ccc(Br)cc1,–,16,600,100,6.3,37.5,–
C#CCOc1ccc(C(=O)/C=C/c2cc(OC)c(OC)c(OC)c2)c(OC)c1,inactive,–,–,–,–,–,–
COc1cc(OCC=C(C)C)ccc1C(=O)/C=C/c1cccnc1,–,10.5,22,40,3.8,2,–
C#CCOc1ccc(C(=O)/C=C/c2cccnc2)c(O)c1,–,17.5,40,25,1.4,2.3,–
COc1ccc(/C=C/C(=O)c2ccc(OCC=C(C)C)cc2OC)cc1,inactive,–,–,–,–,–,–
COc1cc(OCC=C(C)C)ccc1C(=O)/C=C/c1ccc(NC(C)=O)cc1,inactive,–,–,–,–,–,–
CC(C)=CCOc1ccc(C(=O)/C=C/c2ccncc2)c(O)c1,–,5,40,16,3.2,8,–
CC(C)=CCOc1ccc(C(=O)/C=C/c2ccccc2)c(OCC=C(C)C)c1,inactive,–,–,–,–,–,–
COc1cc(OCC=C(C)C)ccc1C(=O)/C=C/c1ccc(F)cc1,inactive,–,–,–,–,–,–

# From ChEMBL document CHEMBL4152258, “Identification of chalcone-based antileishmanial agents targeting trypanothione reductase” (Eur J Med Chem, 2018)
